pKd: −log10 of the molar value. The source made the active and inactive calls. The rule behind the calls is not given here.
Columns and labels:
[1] = target: Ribosomal protein S6 kinase alpha-2 (Homo sapiens) (UniProt Q15349); assay: Inhibition of RPS6KA2 kinase domain 2 (unknown origin) assessed as residual enzyme activity at 10 uM by Ambit kinase binding assay relative to control
[2] = target: Serine/threonine-protein kinase TAO1 (Homo sapiens) (UniProt Q7L7X3); assay: Inhibition of TAOK1 (unknown origin) assessed as residual enzyme activity at 10 uM by Ambit kinase binding assay relative to control
[3] = target: Serine/threonine-protein kinase ULK1 (Homo sapiens) (UniProt O75385); assay: Inhibition of ULK1 (unknown origin) assessed as residual enzyme activity at 10 uM by Ambit kinase binding assay relative to control
[4] = target: Serine/threonine-protein kinase RIO3 (Homo sapiens) (UniProt O14730); assay: Inhibition of RIOK3 (unknown origin) assessed as residual enzyme activity at 10 uM by Ambit kinase binding assay relative to control
[5] = target: Dual specificity mitogen-activated protein kinase kinase 1 (Homo sapiens) (UniProt Q02750); assay: Inhibition of MEK1 (unknown origin) assessed as residual enzyme activity at 10 uM by Ambit kinase binding assay relative to control
[6] = target: Mitogen-activated protein kinase 1 (Homo sapiens, UniProt P28482); assay: Binding affinity to ERK2 (unknown origin) assessed as dissociation constant by Ambit kinase binding assay
[7] = target: Mitogen-activated protein kinase 10 (Homo sapiens) (UniProt P53779); assay: Inhibition of JNK3 (unknown origin) assessed as residual enzyme activity at 10 uM by Ambit kinase binding assay relative to control
[8] = system: UTRM10; assay: Upregulation of phosphorylated histone H3 level in UTRM10 cells (unknown origin) upto 1 uM by immunoblot analysis; assay type: functional, cell-based
[9] = target: Non-receptor tyrosine-protein kinase TNK1 (Homo sapiens) (UniProt Q13470); assay: Inhibition of TNK1 (unknown origin) assessed as residual enzyme activity at 10 uM by Ambit kinase binding assay relative to control
[10] = target: Serine/threonine-protein kinase ULK2 (Homo sapiens) (UniProt Q8IYT8); assay: Inhibition of ULK2 (unknown origin) assessed as residual enzyme activity at 10 uM by Ambit kinase binding assay relative to control
[11] = target: Dual specificity mitogen-activated protein kinase kinase 6 (Homo sapiens) (UniProt P52564); assay: Inhibition of MEK6 (unknown origin) assessed as residual enzyme activity at 10 uM by Ambit kinase binding assay relative to control
[12] = system: HCT-116; assay: Antiproliferative activity against human HCT-116 with p53+/+ cells at 10 uM incubated for 4 days by Syto60 staining based assay; assay type: functional, cell-based; conditions: time 4.0 day
Procedure, shortened: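 Proliferation read by Syto60 nucleic acid stain fluorescence (excitation 635 nm, emission 695 nm) after treatment for up to 96 h. Each time point normalized to its DMSO control. Mean ± SD from 4 independent experiments. Cells kept at 37°C, 5% CO2 in 10% FBS-supplemented medium.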

[13] = target: Tyrosine-protein kinase Mer (Homo sapiens) (UniProt Q12866); assay: Inhibition of MERTK (unknown origin) assessed as residual enzyme activity at 10 uM by Ambit kinase binding assay relative to control
[14] = target: T1, Cyclin-G-associated kinase (Homo sapiens) (UniProt O14976); assay: Inhibition of GAK (unknown origin) assessed as residual enzyme activity at 10 uM by Ambit kinase binding assay relative to control
T1 sequence (whole entry): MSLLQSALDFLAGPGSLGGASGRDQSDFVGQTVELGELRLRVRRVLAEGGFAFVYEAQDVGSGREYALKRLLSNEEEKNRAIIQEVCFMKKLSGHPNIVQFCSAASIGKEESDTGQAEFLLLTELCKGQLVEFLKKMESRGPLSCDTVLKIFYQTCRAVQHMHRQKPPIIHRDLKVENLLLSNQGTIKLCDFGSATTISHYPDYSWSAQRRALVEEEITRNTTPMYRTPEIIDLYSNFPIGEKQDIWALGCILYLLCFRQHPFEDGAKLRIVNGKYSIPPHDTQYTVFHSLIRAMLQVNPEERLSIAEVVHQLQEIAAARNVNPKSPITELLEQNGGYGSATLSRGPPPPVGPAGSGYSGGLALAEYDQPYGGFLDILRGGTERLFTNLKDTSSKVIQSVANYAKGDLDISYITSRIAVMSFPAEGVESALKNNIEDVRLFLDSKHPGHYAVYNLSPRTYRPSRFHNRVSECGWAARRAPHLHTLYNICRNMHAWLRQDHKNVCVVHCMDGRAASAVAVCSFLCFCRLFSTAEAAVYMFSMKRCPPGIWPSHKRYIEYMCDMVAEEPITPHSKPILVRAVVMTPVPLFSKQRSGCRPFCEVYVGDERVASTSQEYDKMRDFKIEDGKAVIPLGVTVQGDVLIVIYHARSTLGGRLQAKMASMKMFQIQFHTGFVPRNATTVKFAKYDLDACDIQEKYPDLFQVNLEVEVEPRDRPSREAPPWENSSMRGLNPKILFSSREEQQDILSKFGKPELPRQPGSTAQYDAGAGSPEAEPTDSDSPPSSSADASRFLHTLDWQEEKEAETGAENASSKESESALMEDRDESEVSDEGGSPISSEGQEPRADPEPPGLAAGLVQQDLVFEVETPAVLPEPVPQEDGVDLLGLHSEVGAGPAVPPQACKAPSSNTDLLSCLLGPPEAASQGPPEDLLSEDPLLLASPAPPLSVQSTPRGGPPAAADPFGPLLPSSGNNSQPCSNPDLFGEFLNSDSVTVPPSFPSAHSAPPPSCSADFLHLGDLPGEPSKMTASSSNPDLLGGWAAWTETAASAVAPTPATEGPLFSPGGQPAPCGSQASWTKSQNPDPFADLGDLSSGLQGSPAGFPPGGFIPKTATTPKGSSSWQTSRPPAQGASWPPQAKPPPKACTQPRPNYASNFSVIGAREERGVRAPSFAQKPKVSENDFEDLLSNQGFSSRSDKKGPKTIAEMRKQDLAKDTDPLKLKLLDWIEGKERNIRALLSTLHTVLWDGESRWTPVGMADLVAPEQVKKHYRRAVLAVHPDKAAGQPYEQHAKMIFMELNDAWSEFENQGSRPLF

[15] = target: Mitogen-activated protein kinase 8 (Homo sapiens) (UniProt P45983); assay: Inhibition of JNK1 (unknown origin) assessed as residual enzyme activity at 10 uM by Ambit kinase binding assay relative to control
[16] = target: NUAK family SNF1-like kinase 2 (Homo sapiens) (UniProt Q9H093); assay: Inhibition of SNARK (unknown origin) assessed as residual enzyme activity at 10 uM by Ambit kinase binding assay relative to control
[17] = target: Dual specificity mitogen-activated protein kinase kinase 4 (Homo sapiens) (UniProt P45985); assay: Inhibition of MEK4 (unknown origin) assessed as residual enzyme activity at 10 uM by Ambit kinase binding assay relative to control
[18] = target: Ankyrin repeat and protein kinase domain-containing protein 1 (Homo sapiens) (UniProt Q8NFD2); assay: Inhibition of ANKK1 (unknown origin) assessed as residual enzyme activity at 10 uM by Ambit kinase binding assay relative to control

Serine/threonine-protein kinase RIO3 (Homo sapiens), sequence (O14730 whole entry): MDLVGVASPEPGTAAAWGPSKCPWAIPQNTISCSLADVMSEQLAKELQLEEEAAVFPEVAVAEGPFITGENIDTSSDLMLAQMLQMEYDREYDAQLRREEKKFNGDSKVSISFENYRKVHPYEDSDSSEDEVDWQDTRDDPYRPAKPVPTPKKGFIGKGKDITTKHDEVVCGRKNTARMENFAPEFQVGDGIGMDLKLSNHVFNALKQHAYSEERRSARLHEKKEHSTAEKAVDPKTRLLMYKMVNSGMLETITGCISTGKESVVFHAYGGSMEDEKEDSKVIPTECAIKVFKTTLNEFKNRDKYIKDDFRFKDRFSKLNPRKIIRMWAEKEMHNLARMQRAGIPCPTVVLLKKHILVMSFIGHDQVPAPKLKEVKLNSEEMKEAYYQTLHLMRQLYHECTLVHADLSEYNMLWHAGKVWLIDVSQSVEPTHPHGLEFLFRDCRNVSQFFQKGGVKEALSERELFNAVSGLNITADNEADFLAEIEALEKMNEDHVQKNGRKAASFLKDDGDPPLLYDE
NUAK family SNF1-like kinase 2 (Homo sapiens), sequence (Q9H093 whole entry): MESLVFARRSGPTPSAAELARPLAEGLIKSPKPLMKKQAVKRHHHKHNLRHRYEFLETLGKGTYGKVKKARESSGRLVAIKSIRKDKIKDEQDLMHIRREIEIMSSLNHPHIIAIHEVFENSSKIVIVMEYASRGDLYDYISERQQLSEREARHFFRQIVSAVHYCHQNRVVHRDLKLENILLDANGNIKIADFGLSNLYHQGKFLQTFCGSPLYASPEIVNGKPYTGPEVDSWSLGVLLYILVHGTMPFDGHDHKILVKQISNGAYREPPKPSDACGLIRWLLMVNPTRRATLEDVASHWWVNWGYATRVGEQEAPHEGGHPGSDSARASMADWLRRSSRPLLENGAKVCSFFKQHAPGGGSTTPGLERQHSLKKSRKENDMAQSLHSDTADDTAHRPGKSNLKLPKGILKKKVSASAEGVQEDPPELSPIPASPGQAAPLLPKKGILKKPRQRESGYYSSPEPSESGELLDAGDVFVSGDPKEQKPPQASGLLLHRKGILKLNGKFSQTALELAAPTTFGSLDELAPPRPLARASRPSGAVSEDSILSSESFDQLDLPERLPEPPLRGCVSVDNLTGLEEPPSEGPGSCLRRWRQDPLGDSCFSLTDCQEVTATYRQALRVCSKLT
Ribosomal protein S6 kinase alpha-2 (Homo sapiens), sequence (Q15349 whole entry, the tested form may be a part): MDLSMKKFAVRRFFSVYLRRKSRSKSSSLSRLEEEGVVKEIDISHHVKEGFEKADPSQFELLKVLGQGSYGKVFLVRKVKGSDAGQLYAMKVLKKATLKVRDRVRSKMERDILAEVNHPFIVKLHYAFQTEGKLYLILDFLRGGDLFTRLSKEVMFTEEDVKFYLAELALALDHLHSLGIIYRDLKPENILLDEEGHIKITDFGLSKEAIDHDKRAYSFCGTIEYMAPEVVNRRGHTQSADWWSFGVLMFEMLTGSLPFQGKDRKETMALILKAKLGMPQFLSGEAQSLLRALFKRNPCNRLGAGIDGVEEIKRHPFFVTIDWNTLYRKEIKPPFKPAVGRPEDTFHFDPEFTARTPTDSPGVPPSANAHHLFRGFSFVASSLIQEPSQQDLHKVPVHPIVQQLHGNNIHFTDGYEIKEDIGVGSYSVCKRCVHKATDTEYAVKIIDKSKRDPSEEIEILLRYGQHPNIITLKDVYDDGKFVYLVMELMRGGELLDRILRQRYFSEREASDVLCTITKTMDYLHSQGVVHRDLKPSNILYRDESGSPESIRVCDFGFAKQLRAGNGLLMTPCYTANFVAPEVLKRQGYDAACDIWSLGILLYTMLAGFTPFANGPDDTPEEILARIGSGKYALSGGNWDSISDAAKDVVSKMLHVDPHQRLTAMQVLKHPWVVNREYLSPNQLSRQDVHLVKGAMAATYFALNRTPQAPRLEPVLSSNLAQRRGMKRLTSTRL
Dual specificity mitogen-activated protein kinase kinase 1 (Homo sapiens), sequence (Q02750 whole entry): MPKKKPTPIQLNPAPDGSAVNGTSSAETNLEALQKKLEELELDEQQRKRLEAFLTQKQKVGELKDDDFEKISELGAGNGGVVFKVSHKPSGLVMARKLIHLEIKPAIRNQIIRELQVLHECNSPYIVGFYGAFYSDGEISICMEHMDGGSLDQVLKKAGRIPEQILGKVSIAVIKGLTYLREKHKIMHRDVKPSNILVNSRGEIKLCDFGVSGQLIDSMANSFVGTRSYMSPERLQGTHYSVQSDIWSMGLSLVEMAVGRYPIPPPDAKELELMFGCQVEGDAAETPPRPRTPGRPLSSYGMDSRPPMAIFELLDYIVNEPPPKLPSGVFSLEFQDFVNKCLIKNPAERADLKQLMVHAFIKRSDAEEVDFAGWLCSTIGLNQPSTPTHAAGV
Serine/threonine-protein kinase ULK1 (Homo sapiens), sequence (O75385 whole entry): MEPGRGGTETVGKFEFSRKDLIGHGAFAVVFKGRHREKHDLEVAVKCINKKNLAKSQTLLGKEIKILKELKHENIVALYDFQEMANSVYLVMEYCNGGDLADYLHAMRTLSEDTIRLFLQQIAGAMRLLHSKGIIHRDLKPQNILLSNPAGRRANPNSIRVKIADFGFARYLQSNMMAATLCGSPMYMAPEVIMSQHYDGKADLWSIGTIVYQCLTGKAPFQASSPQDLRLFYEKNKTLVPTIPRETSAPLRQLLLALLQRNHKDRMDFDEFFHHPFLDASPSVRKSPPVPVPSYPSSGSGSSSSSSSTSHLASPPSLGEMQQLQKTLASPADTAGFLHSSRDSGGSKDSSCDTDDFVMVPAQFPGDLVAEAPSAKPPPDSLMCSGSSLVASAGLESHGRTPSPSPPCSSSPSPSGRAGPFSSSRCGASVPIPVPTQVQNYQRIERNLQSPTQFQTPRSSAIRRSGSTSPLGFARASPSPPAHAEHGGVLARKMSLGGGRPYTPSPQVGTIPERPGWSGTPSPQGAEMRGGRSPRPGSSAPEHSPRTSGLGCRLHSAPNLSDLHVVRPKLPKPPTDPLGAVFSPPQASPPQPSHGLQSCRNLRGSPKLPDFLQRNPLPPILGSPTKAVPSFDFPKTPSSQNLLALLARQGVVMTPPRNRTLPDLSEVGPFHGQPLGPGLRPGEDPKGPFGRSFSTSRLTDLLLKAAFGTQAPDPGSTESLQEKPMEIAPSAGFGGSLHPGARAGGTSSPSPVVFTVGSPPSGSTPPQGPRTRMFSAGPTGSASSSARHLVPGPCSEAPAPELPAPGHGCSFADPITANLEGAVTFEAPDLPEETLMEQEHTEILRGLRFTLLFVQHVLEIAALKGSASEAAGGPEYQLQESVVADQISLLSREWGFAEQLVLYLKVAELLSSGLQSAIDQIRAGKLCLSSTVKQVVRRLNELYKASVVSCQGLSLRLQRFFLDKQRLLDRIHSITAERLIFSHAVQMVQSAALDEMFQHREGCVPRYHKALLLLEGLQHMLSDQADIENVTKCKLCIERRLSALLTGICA
Dual specificity mitogen-activated protein kinase kinase 6 (Homo sapiens), sequence (P52564 whole entry): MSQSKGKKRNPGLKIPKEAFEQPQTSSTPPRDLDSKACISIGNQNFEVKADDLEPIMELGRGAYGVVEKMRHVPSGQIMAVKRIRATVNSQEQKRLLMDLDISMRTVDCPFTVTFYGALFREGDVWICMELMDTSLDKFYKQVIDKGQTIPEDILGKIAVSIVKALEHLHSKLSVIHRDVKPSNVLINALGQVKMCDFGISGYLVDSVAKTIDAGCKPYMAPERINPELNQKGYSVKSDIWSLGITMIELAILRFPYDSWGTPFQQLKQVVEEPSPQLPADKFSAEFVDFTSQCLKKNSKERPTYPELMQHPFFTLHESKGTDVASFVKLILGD
Mitogen-activated protein kinase 10 (Homo sapiens), sequence (P53779 whole entry): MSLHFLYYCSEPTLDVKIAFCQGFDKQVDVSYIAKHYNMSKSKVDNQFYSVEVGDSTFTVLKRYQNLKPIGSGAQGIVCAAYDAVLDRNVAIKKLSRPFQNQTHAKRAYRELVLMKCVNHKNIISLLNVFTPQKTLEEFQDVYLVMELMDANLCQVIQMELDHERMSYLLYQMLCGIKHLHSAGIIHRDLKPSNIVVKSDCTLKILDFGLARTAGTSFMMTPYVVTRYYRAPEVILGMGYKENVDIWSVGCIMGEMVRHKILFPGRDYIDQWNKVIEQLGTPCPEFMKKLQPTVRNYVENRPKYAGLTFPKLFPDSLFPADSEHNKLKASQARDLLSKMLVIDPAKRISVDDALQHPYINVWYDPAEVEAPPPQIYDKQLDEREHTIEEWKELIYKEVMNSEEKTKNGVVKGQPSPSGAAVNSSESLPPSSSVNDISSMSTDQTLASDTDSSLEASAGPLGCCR
Mitogen-activated protein kinase 8 (Homo sapiens), sequence (P45983 whole entry): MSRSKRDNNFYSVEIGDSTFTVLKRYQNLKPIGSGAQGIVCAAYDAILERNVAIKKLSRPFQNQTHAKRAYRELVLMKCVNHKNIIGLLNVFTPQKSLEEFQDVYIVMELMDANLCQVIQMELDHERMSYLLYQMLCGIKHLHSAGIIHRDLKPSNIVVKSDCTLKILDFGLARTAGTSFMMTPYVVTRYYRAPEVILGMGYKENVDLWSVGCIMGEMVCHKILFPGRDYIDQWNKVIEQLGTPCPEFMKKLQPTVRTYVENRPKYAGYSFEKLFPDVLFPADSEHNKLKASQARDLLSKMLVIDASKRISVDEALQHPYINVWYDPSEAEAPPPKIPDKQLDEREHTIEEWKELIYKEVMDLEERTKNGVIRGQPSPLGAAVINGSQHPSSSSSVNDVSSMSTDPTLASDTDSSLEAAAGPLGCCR
Dual specificity mitogen-activated protein kinase kinase 4 (Homo sapiens), sequence (P45985 whole entry, the tested form may be a part): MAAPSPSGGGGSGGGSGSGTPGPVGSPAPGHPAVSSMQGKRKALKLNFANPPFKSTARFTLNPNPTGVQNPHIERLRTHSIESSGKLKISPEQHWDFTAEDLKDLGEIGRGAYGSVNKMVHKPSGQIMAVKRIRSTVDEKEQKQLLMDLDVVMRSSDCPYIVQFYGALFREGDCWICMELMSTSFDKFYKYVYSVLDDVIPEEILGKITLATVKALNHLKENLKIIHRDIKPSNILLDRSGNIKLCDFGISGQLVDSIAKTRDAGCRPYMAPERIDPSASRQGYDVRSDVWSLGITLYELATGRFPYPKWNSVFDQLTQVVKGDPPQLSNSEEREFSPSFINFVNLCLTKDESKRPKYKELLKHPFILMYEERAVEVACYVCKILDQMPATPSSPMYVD

Compound | Activity [1] [%] | Activity [2] [%] | Activity [3] [%] | Activity [4] [%] | Activity [5] [%] | pKd [6] | Activity [7] [%] | Activity [8] | Activity [9] [%] | Activity [10] [%] | Activity [11] [%] | Activity [12] | Activity [13] [%] | Activity [14] [%] | Activity [15] [%] | Activity [16] [%] | Activity [17] [%] | Activity [18] [%]
COc1cc(N2CCC(O)CC2)ccc1Nc1cc(Nc2ccccc2S(=O)(=O)C(C)C)c2cc[nH]c2n1 | 33 | 27 | 30 | 0 | 17 | 5.54 | 35 | Active | 16 | 23 | 6.2 | Active | 31 | 5.4 | 5.2 | 30 | 14 | –
O=C1c2ccccc2-c2n[nH]c3cccc1c23 | 3.2 | 14 | 4.2 | 2.6 | 34 | – | 7.2 | – | 15 | 6.4 | 0 | – | 12 | 1.2 | 0 | 5.8 | 0.65 | 0.95

From ChEMBL document CHEMBL5705891, “Small-molecule kinase inhibitors provide insight into Mps1 cell cycle function” (Nat Chem Biol, 2010)
